System: HEK-293T
Test: Multiplex assay against HEK293T;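 for Population Tubulin-Different-Phenotype (%): share of the cells with healthy nuclei that show this phenotype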
Assay type: toxicity, cell-based
Conditions: human
How it was run: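 Cells were classed with CellPathfinder machine-learning gating, first as Hoechst high-intensity objects or normal cells, then (normal cells) as healthy, pyknosed or fragmented nuclei, and finally (pyknosed cells) as mitotic or apoptotic. Staining of live cells at seeding used Hoechst33342, BioTracker Green Microtubule Cytoskeleton Dye, MitoTracker Red and Annexin V Alexa Fluor 680, with imaging on a CQ1 microscope at 37°C and 5% CO2 after compound addition. Tubulin, mitochondrial-mass and membrane-permeability phenotypes are per cents of healthy-nucleus cells.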

[1] = 12 h, 1 µM, compound concentration 1 uM, replicate 1
[2] = 12 h, 1 µM, compound concentration 1 uM, replicate 2
[3] = 12 h, 10 µM, compound concentration 10 uM, replicate 1
[4] = 12 h, 10 µM, compound concentration 10 uM, replicate 2
[5] = 24 h, 1 µM, compound concentration 1 uM, replicate 1
[6] = 24 h, 1 µM, compound concentration 1 uM, replicate 2
[7] = 24 h, 10 µM, compound concentration 10 uM, replicate 1
[8] = 24 h, 10 µM, compound concentration 10 uM, replicate 2
[9] = 48 h, 1 µM, compound concentration 1 uM, replicate 1
[10] = 48 h, 1 µM, compound concentration 1 uM, replicate 2
[11] = 48 h, 10 µM, compound concentration 10 uM, replicate 1
[12] = 48 h, 10 µM, compound concentration 10 uM, replicate 2

CC[C@H](Nc1ncnc2[nH]cnc12)c1nc2cccc(F)c2c(=O)n1-c1ccccc1 [IDELALISIB]
Population Apoptotic (%) [1]: 22% | Population Fragmented Nuclei (%) [1]: 18% | Population Healthy Nuclei (%) [1]: 46% | Population Hoechst High Intensity Objects (%) [1]: 14% | Population Membrane Permeable-Phenotype (%) [1]: 12% | Population Mitochondria Different-Phenotype (%) [1]: 15% | Population Mitotic Cells (%) [1]: 77% | Population Normal (%) [1]: 85% | Population Pyknosed Nuclei (%) [1]: 34% | Population Tubulin-Different-Phenotype (%) [1]: 29% | Total Cell Count [1]: 588 | Population Apoptotic (%) [2]: 10% | Population Fragmented Nuclei (%) [2]: 5% | Population Healthy Nuclei (%) [2]: 85% | Population Hoechst High Intensity Objects (%) [2]: 3% | Population Membrane Permeable-Phenotype (%) [2]: 11% | Population Mitochondria Different-Phenotype (%) [2]: 18% | Population Mitotic Cells (%) [2]: 89% | Population Normal (%) [2]: 96% | Population Pyknosed Nuclei (%) [2]: 9% | Population Tubulin-Different-Phenotype (%) [2]: 64% | Total Cell Count [2]: 1315 | Population Apoptotic (%) [3]: 18% | Population Fragmented Nuclei (%) [3]: 15% | Population Healthy Nuclei (%) [3]: 60% | Population Hoechst High Intensity Objects (%) [3]: 9% | Population Membrane Permeable-Phenotype (%) [3]: 4% | Population Mitochondria Different-Phenotype (%) [3]: 3% | Population Mitotic Cells (%) [3]: 81% | Population Normal (%) [3]: 91% | Population Pyknosed Nuclei (%) [3]: 23% | Population Tubulin-Different-Phenotype (%) [3]: 2% | Total Cell Count [3]: 500 | Population Apoptotic (%) [4]: 8% | Population Fragmented Nuclei (%) [4]: 8% | Population Healthy Nuclei (%) [4]: 86% | Population Hoechst High Intensity Objects (%) [4]: 2% | Population Membrane Permeable-Phenotype (%) [4]: 1% | Population Mitochondria Different-Phenotype (%) [4]: 10% | Population Mitotic Cells (%) [4]: 91% | Population Normal (%) [4]: 97% | Population Pyknosed Nuclei (%) [4]: 5% | Population Tubulin-Different-Phenotype (%) [4]: 7% | Total Cell Count [4]: 1603 | Population Apoptotic (%) [5]: 17% | Population Fragmented Nuclei (%) [5]: 14% | Population Healthy Nuclei (%) [5]: 67% | Population Hoechst High Intensity Objects (%) [5]: 10% | Population Membrane Permeable-Phenotype (%) [5]: 16% | Population Mitochondria Different-Phenotype (%) [5]: 12% | Population Mitotic Cells (%) [5]: 82% | Population Normal (%) [5]: 89% | Population Pyknosed Nuclei (%) [5]: 18% | Population Tubulin-Different-Phenotype (%) [5]: 48% | Total Cell Count [5]: 613 | Population Apoptotic (%) [6]: 8% | Population Fragmented Nuclei (%) [6]: 17% | Population Healthy Nuclei (%) [6]: 77% | Population Hoechst High Intensity Objects (%) [6]: 3% | Population Membrane Permeable-Phenotype (%) [6]: 28% | Population Mitochondria Different-Phenotype (%) [6]: 4% | Population Mitotic Cells (%) [6]: 91% | Population Normal (%) [6]: 96% | Population Pyknosed Nuclei (%) [6]: 4% | Population Tubulin-Different-Phenotype (%) [6]: 68% | Total Cell Count [6]: 2065 | Population Apoptotic (%) [7]: 18% | Population Fragmented Nuclei (%) [7]: 11% | Population Healthy Nuclei (%) [7]: 77% | Population Hoechst High Intensity Objects (%) [7]: 5% | Population Membrane Permeable-Phenotype (%) [7]: 8% | Population Mitochondria Different-Phenotype (%) [7]: 4% | Population Mitotic Cells (%) [7]: 81% | Population Normal (%) [7]: 94% | Population Pyknosed Nuclei (%) [7]: 10% | Population Tubulin-Different-Phenotype (%) [7]: 7% | Total Cell Count [7]: 587 | Population Apoptotic (%) [8]: 3% | Population Fragmented Nuclei (%) [8]: 29% | Population Healthy Nuclei (%) [8]: 68% | Population Hoechst High Intensity Objects (%) [8]: 3% | Population Membrane Permeable-Phenotype (%) [8]: 5% | Population Mitochondria Different-Phenotype (%) [8]: 1% | Population Mitotic Cells (%) [8]: 96% | Population Normal (%) [8]: 96% | Population Pyknosed Nuclei (%) [8]: 2% | Total Cell Count [8]: 2772

N#CCNC(=O)c1ccc(-c2ccnc(Nc3ccc(N4CCOCC4)cc3)n2)cc1 [MOMELOTINIB]
Population Apoptotic (%) [1]: 35% | Population Fragmented Nuclei (%) [1]: 8% | Population Healthy Nuclei (%) [1]: 53% | Population Hoechst High Intensity Objects (%) [1]: 12% | Population Membrane Permeable-Phenotype (%) [1]: 0% | Population Mitochondria Different-Phenotype (%) [1]: 61% | Population Mitotic Cells (%) [1]: 64% | Population Normal (%) [1]: 87% | Population Pyknosed Nuclei (%) [1]: 38% | Population Tubulin-Different-Phenotype (%) [1]: 33% | Total Cell Count [1]: 303 | Population Apoptotic (%) [2]: 8% | Population Fragmented Nuclei (%) [2]: 9% | Population Healthy Nuclei (%) [2]: 52% | Population Hoechst High Intensity Objects (%) [2]: 2% | Population Membrane Permeable-Phenotype (%) [2]: 10% | Population Mitochondria Different-Phenotype (%) [2]: 9% | Population Mitotic Cells (%) [2]: 91% | Population Normal (%) [2]: 97% | Population Tubulin-Different-Phenotype (%) [2]: 21% | Total Cell Count [2]: 198 | Population Apoptotic (%) [3]: 32% | Population Fragmented Nuclei (%) [3]: 6% | Population Healthy Nuclei (%) [3]: 54% | Population Hoechst High Intensity Objects (%) [3]: 6% | Population Membrane Permeable-Phenotype (%) [3]: 4% | Population Mitochondria Different-Phenotype (%) [3]: 70% | Population Mitotic Cells (%) [3]: 67% | Population Normal (%) [3]: 93% | Population Pyknosed Nuclei (%) [3]: 38% | Population Tubulin-Different-Phenotype (%) [3]: 62% | Total Cell Count [3]: 432 | Population Apoptotic (%) [4]: 10% | Population Fragmented Nuclei (%) [4]: 9% | Population Healthy Nuclei (%) [4]: 29% | Population Hoechst High Intensity Objects (%) [4]: 5% | Population Membrane Permeable-Phenotype (%) [4]: 11% | Population Mitochondria Different-Phenotype (%) [4]: 21% | Population Mitotic Cells (%) [4]: 89% | Population Normal (%) [4]: 94% | Population Pyknosed Nuclei (%) [4]: 60% | Population Tubulin-Different-Phenotype (%) [4]: 42% | Total Cell Count [4]: 251 | Population Apoptotic (%) [5]: 38% | Population Fragmented Nuclei (%) [5]: 9% | Population Healthy Nuclei (%) [5]: 58% | Population Hoechst High Intensity Objects (%) [5]: 9% | Population Membrane Permeable-Phenotype (%) [5]: 1% | Population Mitochondria Different-Phenotype (%) [5]: 44% | Population Mitotic Cells (%) [5]: 62% | Population Normal (%) [5]: 90% | Population Pyknosed Nuclei (%) [5]: 31% | Population Tubulin-Different-Phenotype (%) [5]: 34% | Total Cell Count [5]: 349 | Population Apoptotic (%) [6]: 10% | Population Fragmented Nuclei (%) [6]: 10% | Population Healthy Nuclei (%) [6]: 63% | Population Hoechst High Intensity Objects (%) [6]: 1% | Population Membrane Permeable-Phenotype (%) [6]: 14% | Population Mitochondria Different-Phenotype (%) [6]: 9% | Population Mitotic Cells (%) [6]: 89% | Population Normal (%) [6]: 98% | Population Pyknosed Nuclei (%) [6]: 26% | Population Tubulin-Different-Phenotype (%) [6]: 18% | Total Cell Count [6]: 260 | Population Apoptotic (%) [7]: 31% | Population Fragmented Nuclei (%) [7]: 5% | Population Healthy Nuclei (%) [7]: 58% | Population Hoechst High Intensity Objects (%) [7]: 6% | Population Membrane Permeable-Phenotype (%) [7]: 3% | Population Mitochondria Different-Phenotype (%) [7]: 71% | Population Mitotic Cells (%) [7]: 68% | Population Normal (%) [7]: 93% | Population Pyknosed Nuclei (%) [7]: 36% | Population Tubulin-Different-Phenotype (%) [7]: 88% | Total Cell Count [7]: 423 | Population Apoptotic (%) [8]: 17% | Population Fragmented Nuclei (%) [8]: 9% | Population Healthy Nuclei (%) [8]: 41% | Population Hoechst High Intensity Objects (%) [8]: 4% | Population Membrane Permeable-Phenotype (%) [8]: 15% | Population Mitochondria Different-Phenotype (%) [8]: 25% | Population Mitotic Cells (%) [8]: 82% | Population Normal (%) [8]: 95% | Population Pyknosed Nuclei (%) [8]: 49% | Population Tubulin-Different-Phenotype (%) [8]: 78% | Total Cell Count [8]: 239 | Population Apoptotic (%) [9]: 43% | Population Fragmented Nuclei (%) [9]: 19% | Population Healthy Nuclei (%) [9]: 67% | Population Hoechst High Intensity Objects (%) [9]: 4% | Population Membrane Permeable-Phenotype (%) [9]: 3% | Population Mitochondria Different-Phenotype (%) [9]: 16% | Population Mitotic Cells (%) [9]: 56% | Population Normal (%) [9]: 95% | Population Pyknosed Nuclei (%) [9]: 13% | Population Tubulin-Different-Phenotype (%) [9]: 15% | Total Cell Count [9]: 535 | Population Apoptotic (%) [10]: 14% | Population Fragmented Nuclei (%) [10]: 13% | Population Healthy Nuclei (%) [10]: 76% | Population Hoechst High Intensity Objects (%) [10]: 3% | Population Membrane Permeable-Phenotype (%) [10]: 13% | Population Mitochondria Different-Phenotype (%) [10]: 5% | Population Mitotic Cells (%) [10]: 85% | Population Normal (%) [10]: 96% | Population Pyknosed Nuclei (%) [10]: 9% | Population Tubulin-Different-Phenotype (%) [10]: 20% | Total Cell Count [10]: 437 | Population Apoptotic (%) [11]: 37% | Population Fragmented Nuclei (%) [11]: 18% | Population Healthy Nuclei (%) [11]: 69% | Population Hoechst High Intensity Objects (%) [11]: 8% | Population Membrane Permeable-Phenotype (%) [11]: 2% | Population Mitochondria Different-Phenotype (%) [11]: 46% | Population Mitotic Cells (%) [11]: 62% | Population Normal (%) [11]: 91% | Population Pyknosed Nuclei (%) [11]: 11% | Population Tubulin-Different-Phenotype (%) [11]: 79% | Total Cell Count [11]: 471 | Population Apoptotic (%) [12]: 27% | Population Fragmented Nuclei (%) [12]: 14% | Population Healthy Nuclei (%) [12]: 59% | Population Hoechst High Intensity Objects (%) [12]: 4% | Population Membrane Permeable-Phenotype (%) [12]: 13% | Population Mitochondria Different-Phenotype (%) [12]: 24% | Population Mitotic Cells (%) [12]: 72% | Population Normal (%) [12]: 95% | Population Pyknosed Nuclei (%) [12]: 25% | Population Tubulin-Different-Phenotype (%) [12]: 74% | Total Cell Count [12]: 253

Source: ChEMBL document CHEMBL4689842, “EUbOPEN Chemogenomics Library wave 1” (2021)
